Consider 3 molecules from ChEMBL document CHEMBL1123282, “Antiinflammatory activity of substituted 6-hydroxypyrimido[2,1-f]purine-2,4,8(1H,3H,9H)-triones. Atypical nonsteroidal antiinflammatory agents” (J Med Chem, 1986).

SMILES strings stand for the structures.

Data set [1] in a line: Plasma level data at a dose of 20 mg/kg, iv after 12 hr. Details: dose 20 mg/kg, route intravenous. The class given is ADME, organism-based. To be noted: read-out: Plasma level. Summed up: (§1)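 Male Lewis rats get a single iv or oral dose of the sodium salt, suspended in 0.4% (w/v) methyl cellulose. Plasma drug levels are measured by HPLC at the timed points and given as mean ± SD, n = 3.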

Data set [2] is filed under the species Rattus norvegicus. The data set can be described thus: Delayed Type hypersensitivity (DTH) is measured by increase in ear thickness 24 hours after antigen injection into pinna. Type of data set: functional.
The test system of data set [3] is Rattus norvegicus. As to the kind of experiment: Compound was tested in vivo for antiinflammatory activity against chronic adjuvant arthritic rat by therapeutic inhibition 1 degree paw after peroral administration of 3 mg/kg of dose. Type of data set: functional. To be noted: route oral.
Data set [4] in a line: Plasma level data at a dose of 20 mg/kg, iv after 2 hr. Type of data set: ADME, organism-based. Details: dose 20 mg/kg, route intravenous. As to conditions: read-out: Plasma level. Summed up: as §1
Data set [5] can be described thus: Plasma level data at a dose of 20 mg/kg, po after 12 hr. The class given is ADME, organism-based. On the set-up: dose 20 mg/kg, route oral. As to conditions: read-out: Plasma level. Summed up: as §1
Data set [6] relates to Rattus norvegicus. As to the kind of experiment: Compound was tested in vivo against chronic adjuvant arthritic rat by prophylactic inhibition 1 degree paw. Relative potency with respect to (8-Benzyl-5-hydroxy-1,3-dimethyl-6-propyl-1H,8H-1,3,4b,8,9-pentaaza-fluorene-2,4,7-trione). The class given is functional.
Data set [7] deals with Rattus norvegicus. The data set can be described thus: Compound was tested in vivo for antiinflammatory activity against chronic adjuvant arthritic rat by therapeutic percentage inhibition 1 degree paw after peroral administration of 10 mg/kg of dose. Type of data set: functional. As to conditions: route oral.

As to `CC(C)=CCc1c(O)n(Cc2ccccc2)c2nc3c(c(=O)n(C)c(=O)n3C)n2c1=O`, the concentration at 12 h came to 10.6 µg/mL in data set [1] and 26.7 µg/mL in data set [5]. In the data set filed under Rattus norvegicus [2], this molecule displayed a DTH of 0.0582 mm. Besides, the inhibition in vivo at 3 mg/kg with Rattus norvegicus [3] turned out to be 22%. In addition, the concentration at 2 h in data set [4] stood at 53.8 µg/mL.
For `CC(C)=CCc1c(O)n(Cc2ccc(F)cc2)c2nc3c(c(=O)n(C)c(=O)n3C)n2c1=O`, in the data set on Rattus norvegicus [6], the Relative potency is reported as 1.1.
Regarding `CCCc1c(O)n(Cc2ccc(F)cc2)c2nc3c(c(=O)n(C)c(=O)n3C)n2c1=O`, the inhibition in vivo at 10 mg/kg in the data set on Rattus norvegicus [7] turned out to be 27%.
